This sample holds only a part of the variants without activity.

38 variants from the RNAGym collection of RNA variant scans (doi:10.1126/science.aae0568) can be followed below.

Sequences and labels used below:
B1: tRNA (parent)
chain: GUUCCGUUGGCGUAAUGGUAACGCGUCUCCCUCCUAAGGAGAAGACUGCGGGUUCGAGUCCCGUACGGAACG

The variants in the data set derive from B1. Briefly: yeast fitness relative to wild type (ratio to wild type); higher = fitter; tRNA-Arg(CCU), competitive growth, 37 C, YPD. Put shortly:
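Variants of the tRNA-Arg(CCU) gene, chemically synthesised with a 3% per-site mutation rate at 69 sites, were placed at the native genomic locus in Saccharomyces cerevisiae. The pooled strains were competed in YPD at 37°C for 24 hours in six parallel replicates. Gene amplicons from the start population and from each end population were read by 100-nucleotide paired-end sequencing. Darwinian fitness relative to wild type came from changes in genotype frequencies; genotypes needed ≥ 100 starting reads, and estimates < 0.5 were set to 0.5.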
GUUUCGUUGGCGUAAUGGUACCGCGUCUCCCUCCUAAGGAGAAGACUGCGGGUUCGUGUCCCGUACGGAACG: the yeast fitness was at most 0.5.
For GUUUCGUUGGCGUAAUGGUAACGCGUCUCCCUCCUAGGCAGAAGACUGCGGGUUCGAGUCCCGUGCGGAACG, the yeast fitness was at most 0.5.
With GUUUCGUUGGCGUAAUGGUAACGCGUCUCCCUCCUCAGGAGAAGACUGCGGGUUCGAGUCCCAUACGGAACG the figure was 0.536; with GUUUCGUUGGCGUAAUGGUAACGCGUCUCCCUCCUACGGAGAAGACUGCGGGUUCGAGUCCCGUACGGAACG, 0.884; with GUUUCGUUGGCGUAAUGGUUACGCGUCUCCCUCCUAAGGAGAAGACGGCGGGUUCGAAUCCAGUACGGAACG, at most 0.5.
With GUUUCGUUGGCGUAAUGGUAACGCGUCUCCCUCCUGAGGAGAACACUGCGGGUUCGAGUCCCAUACGGAACG the figure was 0.572.
As for GUUUCGUUGGCGUAAUGGUAACGCGUCUCCCUCCUAAGGGGAAGACUGCGGGUUCGAGUCCCGUUCGGAACG, the yeast fitness was found to be 0.596.
As to GUUUCGUUGGCGUAAUGGUAGCGCGUCUCCCUCCUAAGGAGAAGAAUGCGGGUUCGAGUCCCGCACGGAACG, the yeast fitness was 0.676.
For GUUUCGUUGGCGUAAUGGUUACGCGUCUCCCUCCUAAGGAGAAGACUGCGGGUUCGAGUCGCGUACGGAACG the value was at most 0.5; for GUUUCGUUGGCGUAAUGGUAACGCGUCUCCCUCCUACGGAGAAGACUGCCGGUUCGGGUCCCGUACGGAACG, at most 0.5.
GUUUCGUUGGCGUAAUGGUAACGCGUCUCCCUCCUAUGGAGAAGACUGCGGGUUCGAGUCCCGUAAGGAACG: the yeast fitness was 0.542.
As for GUUUCGUUGGCGUAAUGGUAACGCGUCUCCCUCCUACAGAGAAGACUGCGGGUUCGAGUCCCGUACGGAACG, the yeast fitness turned out to be 0.613.
With GUUUCGUUGGCGUAAUGGUUACGCGUCUCCCUCCUAAGGAGAAGAAUGCGGGUUCGAGUCCCGUACGGAACG the figure was 1.02; with GUUUCGUUGGCGUAAUGGUAGCGCGUCGCCCUCCUAAGGAGAAGACUGCGGGUUCGAGUACCGUACGGAACG, at most 0.5.
In the case of GUUUCGUUGGCGUAAUGGUACCGCGUGUCCCUCCUAAGGAGACGACUACGGGUUCGAGUCCCGUAAGGAACG, the yeast fitness is at most 0.5.
With GUUUCGUUGGCGUAAUGGUAUCGCGUCUCCCUCCUAAGGAGAAGACUGCGGGUUUGAGUCCCGUACGGAACG the figure was at most 0.5; with GUUUCGUUGGCGUAAUGGUAUCGUGUAUCCCUCCUACGGUGAAGACUGCGGGUUCGAGUCCCGUACCGAACG, at most 0.5.
For GUUUCGUUGGCGUAAUGGUAACGCGUCUCCCUCCUGAGGCGAACACUGCGGGUUCGAGUCCCGUACGGAACG, the yeast fitness worked out at 0.596.
On to GUUUCGUUGGCGUAAUGGUAGAGCGUCUCCCUCCUAAGGAGAAGAAUGCGGGUUCGAGUCCCGUACGGAACG, for which the yeast fitness was found to be 0.563.
Take GUUUCGUUGGCGUAAUGGUUACGCGUCUCCCUCCUAAGGAGAAGACUGCGGGCUCGAGUCCCGUACCGAACG: the yeast fitness is at most 0.5.
With GUUUCGUUGGCGUAAUGGUUACGCGUCCCCCUCCUAAGGAGAAGACUGCGGGUUCGAGUCGCGUACGGAACG the figure was at most 0.5.
For GUUUCGUUGGCGUAAUGGUAUCGCGGCUCCCUCCUAAGGAGAAGACUGCGGGUUCGAAUCCCGUACGGAACG the value was 0.522.
With GUUUCGUUGGCGUAAUGGUAACGCGUCUCCCUCCUAGGCAGAAGACUGCGGGUUCGAGUCCCGUACGGAACG the figure was at most 0.5; with GUUUCGUUGGCGUAAUGGUAACGCGUCUCCCUCCUAUGGAGAAGACUGCGGAUUCGAGUCCCGUACGGAACG, at most 0.5.
Consider GUUUCGUUGGCGUAAUGGUACCGCGUCUCCCUCCUAAGGAGAAGACUGCGGGUUCGAGUCCCGUACUGAACG, for which the yeast fitness is at most 0.5.
For GUUUCGUUGGCGUAAUGGUAACGCGUCUCCCUCCUAGGGACAAGACUGCGGGUUGGAGUCCCGUACGGAACG, the yeast fitness was found to be 0.537.
Turning to GUUUCGUUGGCGUAAUGGUAGCGCGUCUGCUUCCUAAGGAAAAGACUGCCGGUUCGAGUCCCGUACGGACCG, the yeast fitness amounted to 0.599.
For GUUUCGUUGGCGUAAUGGUAACGCGUCUCCCUCCUCAGGAGAAGACUGCGGGUUCGAGUCCCGUACGGAACG the value was 0.542.
GUUUCGUUGGCGUAAUGGUACCGCGUCUCCCUCCUAAGGAGAAAACUGCGGGUUCGAGUCCCGUACGGAACG: the yeast fitness is at most 0.5.
With GUUUCGUUGGCGUAAUGGUAGCGCGUCUCCCACCUAAGGCGAAGAAUGCGGGUUCGAGUCCCGUACGGAACG the figure was 0.769.
With GUUUCGUUGGCGUAAUGGUAACGCGUCUCCCUCCUAAGGGGAAGACUGCGGGGUCGCGUGCCGUUCGGAACG the figure was 0.583; with GUUUCGUUGGCGUAAUGGUAACGCGUCUCCCUCCUAAGGGGAAGACUGCGGGUUCGAGUCCCGCACGGAACG, 0.952.
For GUUUCGUUGGCGUAAUGGUAGCGCGUCUCCCUCCUAAGGAGAAGACUGCGGGUUCGAGUCCCGUACGGAACG the value was 1.1.
As for GUUUCGUUGGCGUAAUGGUAUCGCGUCUCCCUCCUAAGGAGGAGACUGCCGGUUCGAGUCCCGUAUGGAUCG, the yeast fitness was at most 0.5.
With GUUUCGUUGGCGUAAUGGUUACGCGUCUCCCUCCAAAAGAGAAGACUGCGGGUUCGAGUCCCGUACGGAACG the figure was at most 0.5; with GUUUCGUUGGCGUAAUGGUACCGCGUCUCAGCCCUAAGGACAAGACUGCGGGUUUGAGUCCCGUACGGAACG, at most 0.5; with GUUUCGUUGGCGUAAUGGUACCGCAUCUCAGCCCUAAGGACAAGACUGCGGGUUCGAGUCCCGUACGGAACG, at most 0.5.
With GUUUCGUUGGCGUAAUGGUAGCGCGUCUCCCUCCUAAGGAGAAGAAUGCGGGUUCGAGUCCCGUACGCAACG the figure was 0.544.
